Experimental data from ChEMBL document CHEMBL1142233, “Treatment of diabetes and atherosclerosis by inhibiting fatty-acid-binding protein aP2” (2007).
Activity calls are given as the source filed them. No cut-off for these calls is given here.

Experiments:
[1] = test system: Mus musculus; assay: Increase in glucose uptake in gastrocnemius muscle in ob/ob mouse at 40 mg/kg/day, po after 4 weeks by hyperinsulinemic-euglycaemic clamp studies relative to control; format: functional, organism-based
Method in brief: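 Ob/ob mice after 4 weeks of treatment, jugular catheterized 4 days earlier. Clamp with insulin at 12.5 mU kg⁻¹ min⁻¹, variable 25% glucose to hold basal glucose, and ³H-glucose at 0.1 μCi min⁻¹ with 2-¹⁴C-DG. Tissue uptake computed from the fitted plasma 2-¹⁴C-DG curve and tissue 2-¹⁴C-DG-6-phosphate content. n = 7 and 9.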

[2] = test system: Mus musculus; assay: Effect on insulin level in 5-week old apoE-/- C57BL/6J mouse fed on western diet and administered with 15 mg/kg/day, po drug at 12 week in 12-18 week late intervention study; format: functional
Method in brief: (§1)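 Male Apoe−/− mice on western diet (21% fat, 0.21% cholesterol) from 4–5 weeks of age. Oral gavage for 6 weeks from age 5 or 12 weeks; vehicle 10% 1-methyl-2-pyrrolidone, 5% cremophor EL with ethanol in water. Blood taken after 6 h fast before and after treatment. Glucose by meter; insulin by ELISA; lipids and glycerol colorimetric.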

[3] = test system: THP-1; assay: Reduction of cholesterol ester accumulation in human THP1 cells at 25 uM after 4 days relative to control; format: functional; parameters: scale not given: the % may be the effect or the level left
Method in brief: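 THP-1 monocytes were made into macrophages with 100 nM PMA for 24 h, then loaded for 24 h with 50 μg ml⁻¹ acLDL in 5% LPDS. They were then held 4 days in 10% FBS with 25 μM inhibitor or DMSO. After hexane/isopropanol extraction, cholesterol ester was taken as total minus free cholesterol, per cellular protein.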

[4] = test system: Mus musculus; assay: Effect on glycerol level in ob/ob mouse at 40 mg/kg/day, po after 6 weeks relative to control; format: functional
Method in brief: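 Male ob/ob mice given oral gavage daily for 6 weeks from 8 weeks old, n = 6 per group. Blood taken after 6 h fast before and after treatment; fed glucose taken at week 2. Glucose by meter on 3 μl whole blood, insulin by ultrasensitive ELISA, cholesterol, FFA and glycerol by colorimetric microplate assays.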

[5] = test system: Mus musculus; assay: Effect on triglyceride level in 5-week old apoE-/- C57BL/6J mouse fed on western diet and 15 mg/kg/day, po drug simultaneously in 5-11 week early intervention study; format: functional; method in brief: as §1
[6] = test system: Macrophage; assay: Decrease in MCP1 production in mouse aP2+/+ macrophage cells after 24 hrs; format: functional, cell-based
Method in brief: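 Immortalized mouse macrophage lines (aP2−/−R re-expressing aP2) kept 24 h in RPMI plus 5% LPDS with inhibitor 0–25 μM in DMSO. MCP-1 in supernatant measured by ELISA and expressed relative to inhibitor-free cells of each line. At least triplicate.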

[7] = test system: THP-1; assay: Reduction of IL6 expression in human THP1 cells expressing aP2 relative to control; format: functional, cell-based
[8] = test system: Mus musculus; assay: Effect on cholesterol level in 5-week old apoE-/- C57BL/6J mouse fed on western diet and administered with 15 mg/kg/day, po drug at 12 week in 12-18 week late intervention study; format: functional; method in brief: as §1
[9] = target: Apolipoprotein A-I (Homo sapiens) (UniProt P02647); assay: Increase in APOA1-mediated cholesterol in human THP1 cells at 25 uM relative to control; format: cell-based; details: THP-1
Method in brief: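 Macrophages loaded 24 h in RPMI with 5% LPDS, 1 μCi ml⁻¹ ³H-cholesterol and 50 μg ml⁻¹ acLDL, ± 25 μM inhibitor. Equilibrated 24 h in 0.2% fatty-acid-free BSA ± inhibitor, then 4 h ± APOA1 20 μg ml⁻¹. Efflux = medium ³H as % of total, per mg protein; mouse lines normalized to untreated aP2+/+.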

Sequence of Apolipoprotein A-I (Homo sapiens) (P02647 whole entry): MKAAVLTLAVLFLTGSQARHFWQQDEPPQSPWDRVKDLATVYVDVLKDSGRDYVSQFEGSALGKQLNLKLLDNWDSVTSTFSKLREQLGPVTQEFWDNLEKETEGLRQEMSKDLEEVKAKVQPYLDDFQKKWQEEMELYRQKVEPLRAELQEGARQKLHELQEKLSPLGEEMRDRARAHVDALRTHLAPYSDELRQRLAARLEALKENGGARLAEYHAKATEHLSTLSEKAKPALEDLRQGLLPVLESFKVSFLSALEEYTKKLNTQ

Activity [9]: Active
Structure (SMILES): CCc1c(-c2ccccc2)c(-c2ccccc2)nn1-c1ccccc1-c1cccc(OCC(=O)O)c1
Activity [1]: Active
Activity [2]: 2.19 ng/mL
Activity [3]: 44%
Activity [4]: 0.56 mM
Activity [5]: 213.6 mg/dL
Activity [6]: Active
Activity [7]: Active
Activity [8]: 2277.2 mg/dL
